Data reported in ChEMBL document CHEMBL2380224, “Fragment-based ligand design of novel potent inhibitors of tankyrases” (J Med Chem, 2013).

Experiments:
[1] = species: Homo sapiens; assay: Selectivity ratio of IC50 for PARP2 (unknown origin) to IC50 for TNKS2 PARP domain (947 to 1162) (unknown origin)
[2] = target: Protein mono-ADP-ribosyltransferase PARP6 (Homo sapiens, UniProt Q2NL67); assay: Inhibition of PARP6 (unknown origin)
[3] = target: T1, Protein mono-ADP-ribosyltransferase PARP3 (Homo sapiens, UniProt Q9Y6F1); assay: Inhibition of PARP3 (unknown origin)
T1 sequence (Q9Y6F1 whole entry): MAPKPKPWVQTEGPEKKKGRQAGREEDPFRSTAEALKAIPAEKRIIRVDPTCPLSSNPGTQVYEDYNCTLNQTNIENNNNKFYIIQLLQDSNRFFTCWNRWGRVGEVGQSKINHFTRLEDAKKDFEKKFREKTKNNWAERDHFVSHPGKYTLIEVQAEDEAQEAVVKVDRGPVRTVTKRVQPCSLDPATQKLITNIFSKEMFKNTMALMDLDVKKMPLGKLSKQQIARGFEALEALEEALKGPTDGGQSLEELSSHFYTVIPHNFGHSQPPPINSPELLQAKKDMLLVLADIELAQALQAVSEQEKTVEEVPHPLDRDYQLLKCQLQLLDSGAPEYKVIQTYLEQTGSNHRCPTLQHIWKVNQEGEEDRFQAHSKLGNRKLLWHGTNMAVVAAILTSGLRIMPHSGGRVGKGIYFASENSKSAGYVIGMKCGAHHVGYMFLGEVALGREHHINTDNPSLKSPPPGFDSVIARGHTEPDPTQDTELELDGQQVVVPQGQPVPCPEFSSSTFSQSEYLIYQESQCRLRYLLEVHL

[4] = target: Poly [ADP-ribose] polymerase 1 (Homo sapiens, UniProt P09874); assay: Inhibition of PARP1 (unknown origin)
[5] = target: Poly [ADP-ribose] polymerase 2 (Homo sapiens, UniProt Q9UGN5); assay: Inhibition of PARP2 (unknown origin)
[6] = target: T2, Poly [ADP-ribose] polymerase tankyrase-2 (Homo sapiens, UniProt Q9H2K2); assay: Inhibition of auto-PARsylation of GST-tagged TNKS2 PARP domain (947 to 1162) (unknown origin) expressed in Escherichia coli BL21(DE3) after 2 hrs by LC/MS analysis
T2 sequence (Q9H2K2 whole entry): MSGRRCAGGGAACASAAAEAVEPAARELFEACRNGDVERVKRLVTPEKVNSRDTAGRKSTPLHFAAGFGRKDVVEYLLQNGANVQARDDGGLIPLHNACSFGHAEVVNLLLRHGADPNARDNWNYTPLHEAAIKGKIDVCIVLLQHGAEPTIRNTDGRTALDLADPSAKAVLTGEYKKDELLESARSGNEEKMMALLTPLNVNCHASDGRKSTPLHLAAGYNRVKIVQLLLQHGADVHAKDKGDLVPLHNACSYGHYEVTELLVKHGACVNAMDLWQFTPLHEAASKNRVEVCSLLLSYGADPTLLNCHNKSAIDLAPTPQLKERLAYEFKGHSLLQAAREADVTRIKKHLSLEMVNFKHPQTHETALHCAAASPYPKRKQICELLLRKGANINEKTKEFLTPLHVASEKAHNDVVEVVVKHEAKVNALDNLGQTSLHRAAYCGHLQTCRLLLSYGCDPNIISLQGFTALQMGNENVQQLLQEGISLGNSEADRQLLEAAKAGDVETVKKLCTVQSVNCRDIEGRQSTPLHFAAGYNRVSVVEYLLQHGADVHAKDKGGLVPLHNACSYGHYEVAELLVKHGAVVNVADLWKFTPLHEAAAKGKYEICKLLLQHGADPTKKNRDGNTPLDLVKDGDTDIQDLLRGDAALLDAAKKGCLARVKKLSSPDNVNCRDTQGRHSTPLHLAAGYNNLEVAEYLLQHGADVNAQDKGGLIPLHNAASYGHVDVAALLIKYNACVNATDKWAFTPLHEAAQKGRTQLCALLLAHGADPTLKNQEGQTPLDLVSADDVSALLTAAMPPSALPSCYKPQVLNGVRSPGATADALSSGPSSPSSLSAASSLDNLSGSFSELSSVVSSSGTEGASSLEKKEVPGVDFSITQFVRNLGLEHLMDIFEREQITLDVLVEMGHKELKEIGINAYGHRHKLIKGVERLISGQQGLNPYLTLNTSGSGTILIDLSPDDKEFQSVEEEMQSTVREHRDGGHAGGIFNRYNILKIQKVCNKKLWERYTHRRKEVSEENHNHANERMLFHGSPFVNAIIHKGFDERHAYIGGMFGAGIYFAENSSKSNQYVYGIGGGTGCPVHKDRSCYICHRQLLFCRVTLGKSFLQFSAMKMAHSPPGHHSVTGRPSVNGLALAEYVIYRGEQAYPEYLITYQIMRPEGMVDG

[7] = target: T3, Poly [ADP-ribose] polymerase tankyrase-2 (Homo sapiens) (UniProt Q9H2K2); assay: Binding affinity to TNKS2 PARP domain (947 to 1162) (unknown origin) expressed in Escherichia coli BL21(DE3) assessed as thermal stabilization at 125 uM by differential scanning flourimetric analysis
T3 sequence (whole entry): T2 sequence (Q9H2K2 whole entry)
Procedure, shortened: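 DSF dose−response. TNKS2 at 0.2 mg/mL with SYPRO Orange (5×). Compounds were serially diluted in 100% DMSO at 50× the assay concentration. Chymotrypsin (1/100 TNKS2 mass equivalents) was added to the protein–dye mix just before the run. Scanned 25−80 °C at about 2 °C/min, ex 490/em 575 nm, and Tm shift was taken against the DMSO control.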

[8] = target: T2, Poly [ADP-ribose] polymerase tankyrase-2; assay: Binding affinity to 6His-tagged TNKS2 PARP domain (947 to 1162) (unknown origin) expressed in Escherichia coli BL21(DE3) by surface plasmon resonance analysis
Procedure, shortened: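 SPR on a Biacore instrument. Running buffer: 20 mM PBS pH 7.4, 0.05% Tween20, 2% DMSO. His-tagged TNKS2 (20 μg/mL in 20 mM PBS pH 7.4) was capture-coupled at 10 μL/min onto a Ni²⁺/NHS doubly preactivated NTA chip, to a target of 5000 RU.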

[9] = species: Homo sapiens; assay: Selectivity ratio of IC50 for PARP6 (unknown origin) to IC50 for TNKS2 PARP domain (947 to 1162) (unknown origin)
[10] = species: Homo sapiens; assay: Selectivity ratio of IC50 for PARP3 (unknown origin) to IC50 for TNKS2 PARP domain (947 to 1162) (unknown origin)
[11] = species: Homo sapiens; assay: Selectivity ratio of IC50 for PARP1 (unknown origin) to IC50 for TNKS2 PARP domain (947 to 1162) (unknown origin)

Sequence of Poly [ADP-ribose] polymerase 2 (Q9UGN5 whole entry, the tested form may be a part): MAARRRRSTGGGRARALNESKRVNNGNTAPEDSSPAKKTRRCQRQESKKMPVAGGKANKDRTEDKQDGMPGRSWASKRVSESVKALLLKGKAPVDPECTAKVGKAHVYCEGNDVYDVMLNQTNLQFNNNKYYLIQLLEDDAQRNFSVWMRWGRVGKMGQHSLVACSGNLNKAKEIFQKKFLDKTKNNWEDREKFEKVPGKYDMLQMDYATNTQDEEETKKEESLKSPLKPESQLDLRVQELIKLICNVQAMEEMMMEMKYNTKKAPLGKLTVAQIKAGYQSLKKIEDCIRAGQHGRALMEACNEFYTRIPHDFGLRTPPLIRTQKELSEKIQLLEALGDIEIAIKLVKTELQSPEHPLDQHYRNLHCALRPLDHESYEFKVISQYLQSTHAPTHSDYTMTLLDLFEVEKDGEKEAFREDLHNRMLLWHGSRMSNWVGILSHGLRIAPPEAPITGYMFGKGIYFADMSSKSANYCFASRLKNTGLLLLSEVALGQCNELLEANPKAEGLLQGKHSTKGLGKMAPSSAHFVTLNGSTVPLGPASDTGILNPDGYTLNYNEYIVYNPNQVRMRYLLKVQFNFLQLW
Sequence of Protein mono-ADP-ribosyltransferase PARP6 (Q2NL67 whole entry): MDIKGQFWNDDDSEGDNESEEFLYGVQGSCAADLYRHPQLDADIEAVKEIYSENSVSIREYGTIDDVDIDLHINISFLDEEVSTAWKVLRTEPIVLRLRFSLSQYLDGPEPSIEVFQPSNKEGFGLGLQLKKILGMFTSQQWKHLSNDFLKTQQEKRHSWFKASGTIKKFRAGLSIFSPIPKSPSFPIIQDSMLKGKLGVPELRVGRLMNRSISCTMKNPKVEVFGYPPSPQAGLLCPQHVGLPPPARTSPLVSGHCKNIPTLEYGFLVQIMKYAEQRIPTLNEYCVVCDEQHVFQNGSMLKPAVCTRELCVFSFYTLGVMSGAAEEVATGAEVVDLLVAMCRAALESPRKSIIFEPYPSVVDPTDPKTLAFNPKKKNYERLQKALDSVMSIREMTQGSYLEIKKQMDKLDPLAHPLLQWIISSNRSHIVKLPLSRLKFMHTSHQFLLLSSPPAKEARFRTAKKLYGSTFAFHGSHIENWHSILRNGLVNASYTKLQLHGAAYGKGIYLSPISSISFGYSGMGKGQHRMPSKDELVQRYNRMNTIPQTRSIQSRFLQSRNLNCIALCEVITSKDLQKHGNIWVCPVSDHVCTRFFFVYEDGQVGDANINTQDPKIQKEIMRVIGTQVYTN
Sequence of Poly [ADP-ribose] polymerase 1 (P09874 whole entry): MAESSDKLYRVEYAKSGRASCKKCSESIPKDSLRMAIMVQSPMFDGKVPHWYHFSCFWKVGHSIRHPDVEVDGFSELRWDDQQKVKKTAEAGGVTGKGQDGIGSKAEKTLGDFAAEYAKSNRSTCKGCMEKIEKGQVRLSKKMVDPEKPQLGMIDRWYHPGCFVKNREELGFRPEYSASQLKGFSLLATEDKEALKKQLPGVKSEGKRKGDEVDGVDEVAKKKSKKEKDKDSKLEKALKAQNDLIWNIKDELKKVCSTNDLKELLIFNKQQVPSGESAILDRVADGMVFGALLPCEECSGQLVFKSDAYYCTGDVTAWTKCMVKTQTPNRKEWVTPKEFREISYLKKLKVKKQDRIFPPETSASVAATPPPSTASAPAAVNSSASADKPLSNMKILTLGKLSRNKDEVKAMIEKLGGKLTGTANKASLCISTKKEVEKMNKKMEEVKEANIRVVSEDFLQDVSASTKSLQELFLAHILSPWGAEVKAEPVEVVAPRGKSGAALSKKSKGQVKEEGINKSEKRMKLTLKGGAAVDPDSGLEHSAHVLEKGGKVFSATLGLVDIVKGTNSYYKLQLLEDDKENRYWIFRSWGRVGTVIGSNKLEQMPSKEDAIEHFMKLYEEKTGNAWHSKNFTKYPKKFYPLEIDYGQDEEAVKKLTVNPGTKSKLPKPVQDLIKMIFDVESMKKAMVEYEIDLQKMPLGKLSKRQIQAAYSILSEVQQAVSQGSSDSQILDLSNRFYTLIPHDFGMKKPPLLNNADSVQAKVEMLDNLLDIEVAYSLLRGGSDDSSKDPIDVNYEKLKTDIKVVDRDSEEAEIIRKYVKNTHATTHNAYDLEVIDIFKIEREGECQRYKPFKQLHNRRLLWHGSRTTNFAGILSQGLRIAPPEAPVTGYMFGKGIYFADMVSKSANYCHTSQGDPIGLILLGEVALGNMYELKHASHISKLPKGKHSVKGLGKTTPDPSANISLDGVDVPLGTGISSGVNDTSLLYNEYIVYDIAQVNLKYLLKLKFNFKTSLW

Ratio IC50 [1]: > 100 | IC50 [2]: > 10 µM | IC50 [3]: > 10 µM | IC50 [4]: > 10 µM | IC50 [5]: > 10 µM | IC50 [6]: 0.052 µM | ΔTm [7]: 5.1 °C | Kd [8]: 0.28 µM | Ratio IC50 [9]: > 100 | Ratio IC50 [10]: > 100 | Ratio IC50 [11]: > 100
Structure (SMILES): Cc1cc(=O)[nH]c2cc(-c3ccccc3F)ccc12
